In brackets after ≈: the same amount, converted by molar mass.
What was measured:
Pseudomonas aeruginosa [1] = experiment: Antimicrobial activity against Pseudomonas aeruginosa K2184 over expressing MexB efflux pump; type: functional
Staphylococcus aureus [2] = experiment: Antimicrobial activity against Staphylococcus aureus K2361 over expressing NorA efflux pump; type: functional
Staphylococcus aureus [3] = experiment: Antimicrobial activity against Staphylococcus aureus K2886 over expressing MepA efflux pump; type: functional
Staphylococcus aureus [4] = experiment: Inhibition of NorA efflux pump in Staphylococcus aureus K2361 at 0.50 assessed as fold reduction in ethidium bromide minimum inhibitory concentration; type: functional; design: concentration or dose not given beside the values
Escherichia coli [5] = experiment: Antimicrobial activity against Escherichia coli K2201; type: functional
Staphylococcus aureus [6] = experiment: Inhibition of MepA-mediated efflux in Staphylococcus aureus K2886; type: functional, organism-based
How it was run: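 Efflux from MepA-overexpressing S. aureus K2886, done in duplicate. Reported as mean total efflux over a 5 min time course.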

Staphylococcus aureus [7] = experiment: Inhibition of MepA efflux pump in Staphylococcus aureus K2886 at 1/2 MIC assessed as fold reduction in ethidium bromide minimum inhibitory concentration
Escherichia coli [8] = experiment: Antimicrobial activity against Escherichia coli K2203 over expressing AcrB efflux pump
Staphylococcus aureus [9] = experiment: Antimicrobial activity against Staphylococcus aureus K1902; type: functional
Staphylococcus aureus [10] = experiment: Inhibition of NorA-mediated efflux in Staphylococcus aureus K2361; type: functional, organism-based
Staphylococcus aureus [11] = experiment: Inhibition of NorA efflux pump in Staphylococcus aureus K2361 at 0.79 uM MIC assessed as fold reduction in ethidium bromide minimum inhibitory concentration; type: functional
How it was run: (§1)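 Ethidium bromide MIC was determined for the pump-expressing S. aureus strain, alone and with the efflux inhibitor added at 1/4 or 1/2 of the inhibitor's own MIC against that strain. Potentiation is expressed as fold lowering of the ethidium bromide MIC. Parent strains SA-K1902 and SA-K2885 were tested in the same way at 1/2 MIC.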

Staphylococcus aureus [12] = experiment: Antimicrobial activity against Staphylococcus aureus K2885; type: functional
Staphylococcus aureus [13] = experiment: Inhibition of MepA efflux pump in Staphylococcus aureus K2886 at 0.39 uM assessed as fold reduction in ethidium bromide minimum inhibitory concentration; type: functional; how it was run: as §1
Pseudomonas aeruginosa [14] = experiment: Antimicrobial activity against Pseudomonas aeruginosa K3082; type: functional
Staphylococcus aureus [15] = experiment: Inhibition of MepA efflux pump in Staphylococcus aureus K2886 at 4.16 uM assessed as fold reduction in ethidium bromide minimum inhibitory concentration; type: functional
Staphylococcus aureus [16] = experiment: Inhibition of NorA efflux pump in Staphylococcus aureus K2361 at 8.32 uM assessed as fold reduction in ethidium bromide minimum inhibitory concentration; type: functional
Staphylococcus aureus [17] = experiment: Inhibition of MepA efflux pump in Staphylococcus aureus K2886 at 1.58 uM MIC assessed as fold reduction in ethidium bromide minimum inhibitory concentration; type: functional
Staphylococcus aureus [18] = experiment: Inhibition of NorA efflux pump in Staphylococcus aureus K2361 at 1.58 uM MIC assessed as fold reduction in ethidium bromide minimum inhibitory concentration; type: functional
Staphylococcus aureus [19] = experiment: Inhibition of NorA efflux pump in Staphylococcus aureus K2361 at 8.21 uM MIC assessed as fold reduction in ethidium bromide minimum inhibitory concentration; type: functional
Staphylococcus aureus [20] = experiment: Inhibition of MepA efflux pump in Staphylococcus aureus K2886 at 4.1 uM MIC assessed as fold reduction in ethidium bromide minimum inhibitory concentration; type: functional
Staphylococcus aureus [21] = experiment: Inhibition of MepA efflux pump in Staphylococcus aureus K2886 at 0.50 uM assessed as fold reduction in ethidium bromide minimum inhibitory concentration; type: functional

| SMILES | MIC (Pseudomonas aeruginosa [1]) [µg/mL] | MIC (Staphylococcus aureus [2]) [µg/mL] | MIC (Staphylococcus aureus [3]) [µg/mL] | MIC (Escherichia coli [5]) [µg/mL] | IC50 (Staphylococcus aureus [6]) [µM] | MIC (Staphylococcus aureus [9]) [µg/mL] | IC50 (Staphylococcus aureus [10]) [µM] | MIC (Staphylococcus aureus [12]) [µg/mL] | MIC (Pseudomonas aeruginosa [14]) [µg/mL] | Fold change (Staphylococcus aureus [4]) | other results |
| --- | --- | --- | --- | --- | --- | --- | --- | --- | --- | --- | --- |
| Fc1ccc([C@@H]2CCNC[C@H]2COc2cc(Br)ccc2Cl)cc1 | 100 (≈ 251 µM) | 12.5 (≈ 31.4 µM) | 6.25 (≈ 15.7 µM) | 25 (≈ 62.7 µM) | 13 | 12.5 (≈ 31.4 µM) | < 10 | 6.25 (≈ 15.7 µM) | 100 (≈ 251 µM) | 32 | Fold change (Staphylococcus aureus [7]): 8; MIC (Escherichia coli [8]): 50 µg/mL (≈ 125 µM); Fold change (Staphylococcus aureus [11]): 4; Fold change (Staphylococcus aureus [13]): 4 |
| Fc1ccc([C@@H]2CCNC[C@H]2COc2ccc3c(c2)OCO3)cc1 [PAROXETINE] |  |  |  |  | < 10 |  | 15 |  |  |  |  |
| Fc1ccc([C@@H]2CCNC[C@H]2CSc2ccccc2)cc1 |  |  |  |  |  |  | 18 |  |  |  |  |
| Fc1ccc([C@@H]2CCNC[C@H]2CNc2ccccc2)cc1 |  |  |  |  |  |  | > 50 |  |  |  |  |
| Fc1ccc([C@@H]2CCNC[C@H]2COc2ccccc2)cc1 |  |  |  |  |  |  | 22 |  |  |  |  |

Now from value to compound, other results behind:

| MIC (Pseudomonas aeruginosa [1]) [µg/mL] | MIC (Staphylococcus aureus [2]) [µg/mL] | MIC (Staphylococcus aureus [3]) [µg/mL] | MIC (Escherichia coli [5]) [µg/mL] | IC50 (Staphylococcus aureus [6]) [µM] | MIC (Staphylococcus aureus [9]) [µg/mL] | IC50 (Staphylococcus aureus [10]) [µM] | MIC (Staphylococcus aureus [12]) [µg/mL] | MIC (Pseudomonas aeruginosa [14]) [µg/mL] | SMILES | Fold change (Staphylococcus aureus [4]) | other results |
| --- | --- | --- | --- | --- | --- | --- | --- | --- | --- | --- | --- |
| 100 (≈ 333 µM) | 100 (≈ 333 µM) | 50 (≈ 166 µM) | 50 (≈ 166 µM) | < 10 | 100 (≈ 333 µM) | 45 | 100 (≈ 333 µM) | 100 (≈ 333 µM) | Clc1ccc(Br)cc1/C=C/[C@H]1CCCNC1 | >128 | Fold change (Staphylococcus aureus [15]): 4; Fold change (Staphylococcus aureus [7]): 16; Fold change (Staphylococcus aureus [16]): 64; MIC (Escherichia coli [8]): 100 µg/mL (≈ 333 µM) |
|  |  |  |  |  |  | > 50 |  |  | COc1ccc(OC[C@H]2CCCNC2)cc1 |  |  |
| 100 (≈ 253 µM) | 25 (≈ 63.3 µM) | 25 (≈ 63.3 µM) | 100 (≈ 253 µM) | 20 | 25 (≈ 63.3 µM) | < 10 | 25 (≈ 63.3 µM) | 100 (≈ 253 µM) | Fc1ccc([C@@H]2CCNC[C@H]2/C=C/c2cc(Br)ccc2Cl)cc1 | 64 | Fold change (Staphylococcus aureus [7]): >32; MIC (Escherichia coli [8]): 100 µg/mL (≈ 253 µM); Fold change (Staphylococcus aureus [17]): 4; Fold change (Staphylococcus aureus [18]): 16 |
|  |  |  |  |  |  | > 50 |  |  | c1ccc(OC[C@H]2CCCNC2)cc1 |  |  |
| 100 (≈ 328 µM) | > 100 | > 100 | 100 (≈ 328 µM) | < 10 | 100 (≈ 328 µM) | 40 | 100 (≈ 328 µM) | 100 (≈ 328 µM) | Clc1ccc(Br)cc1OC[C@H]1CCCNC1 | 64 | Fold change (Staphylococcus aureus [19]): 16; Fold change (Staphylococcus aureus [20]): 2; Fold change (Staphylococcus aureus [21]): 8 |
|  |  |  |  |  |  | > 50 |  |  | c1ccc(NC[C@H]2CCCNC2)cc1 |  |  |
|  |  |  |  |  |  | > 50 |  |  | c1ccc(SC[C@H]2CCCNC2)cc1 |  |  |

Source: ChEMBL document CHEMBL1141490, “Synthesis and evaluation of PSSRI-based inhibitors of Staphylococcus aureus multidrug efflux pumps” (Bioorg Med Chem Lett, 2008)
